Results from ChEMBL document CHEMBL3797028, “Novel S1P1 receptor agonists - Part 4: Alkylaminomethyl substituted aryl head groups” (Eur J Med Chem, 2016).

What was measured:
[1] = Selectivity ratio of EC50 for human recombinant S1PR3 expressed in CHO cell membranes to EC50 for human recombinant S1PR1 expressed in CHO cell membranes; type: cell-based
Summary of the method: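 Compound and membranes are pre-incubated 30 min at rt, then incubated 1 h at rt, filtered and counted. EC50 is the concentration giving 50% of S1P-defined specific binding, as the geometric mean of ≥3 independent duplicate runs. Ratio = EC50 S1PR3/EC50 S1PR1.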

[2] = test system: Rattus norvegicus; experiment: Change in circulating lymphocyte count in Wistar rat at 3 mg/kg administered as single dose through oral gavage after 24 hrs relative to control; type: functional
Summary of the method: (§1)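 Male Wistar rats (RccHan:WIST; n = 6) were given a single oral gavage dose of compound in DMSO plus 7.5% succinylated gelatine (final 5% DMSO). Blood lymphocytes were counted just before dosing and at later timepoints. Percent change was calculated per animal relative to the pre-dose value and compared with a vehicle-treated group, reported as the mean. A ±15% change was treated as baseline, and a reduction of about 60% or more as maximal.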

[3] = test system: Rattus norvegicus; experiment: Change in circulating lymphocyte count in Wistar rat at 1 mg/kg administered as single dose through oral gavage after 24 hrs relative to control; type: functional; summary of the method: as §1
[4] = test system: Rattus norvegicus; experiment: Reduction in circulating lymphocyte count in po dosed Wistar rat administered through gavage after 3 to 96 hrs; type: functional, organism-based; summary of the method: as §1
[5] = Plasma concentration in Wistar rat at 10 mg/kg administered as single dose through oral gavage after 3 hrs by LC-MS/MS analysis; type: ADME, organism-based
Summary of the method: (§2)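 Single oral gavage dose to male Wistar rats in DMSO/7.5% succinylated gelatine (final 5% DMSO). Blood was drawn into EDTA at the lymphocyte-count timepoints. Plasma was prepared at 3000 g for 10 min at 4 °C and analysed by LC-MS/MS after protein precipitation.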

[6] = biological target: T1, Sphingosine 1-phosphate receptor 4 (Homo sapiens, UniProt O95977); experiment: Agonist activity at S1PR4 (unknown origin)
T1 sequence (O95977 whole entry): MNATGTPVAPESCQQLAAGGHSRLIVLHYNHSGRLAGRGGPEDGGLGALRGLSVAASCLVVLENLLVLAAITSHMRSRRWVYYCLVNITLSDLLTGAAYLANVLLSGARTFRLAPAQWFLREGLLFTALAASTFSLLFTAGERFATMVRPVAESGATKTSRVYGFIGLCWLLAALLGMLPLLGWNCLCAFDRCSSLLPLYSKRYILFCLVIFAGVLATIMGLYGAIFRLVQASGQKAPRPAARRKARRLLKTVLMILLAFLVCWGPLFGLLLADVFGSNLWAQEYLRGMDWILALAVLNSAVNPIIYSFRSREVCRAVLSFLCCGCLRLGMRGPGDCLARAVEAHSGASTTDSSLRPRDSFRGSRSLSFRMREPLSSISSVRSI

[7] = Ratio of total drug level in brain to plasma in Wistar rat at 10 mg/kg administered as single dose through oral gavage after 2 hrs; type: ADME, organism-based; conditions: read-out: BPR
Summary of the method: (§3)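 Male Wistar rats (n = 2 per timepoint) were dosed orally at 10 mg/kg. At 2, 6 and 24 h they were anaesthetised with 5% isoflurane and sacrificed, and blood was taken for plasma. The brain was perfused via the carotid with 10 mL 0.9% NaCl, removed, and homogenised in an equal volume of ice-cold 0.1 M Na-phosphate pH 7.4. Samples were assayed by LC-MS/MS against blank-brain calibration. Brain/plasma ratio was calculated from these values, reported as the mean of 2.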

[8] = biological target: Sphingosine 1-phosphate receptor 2 (Homo sapiens, UniProt O95136); experiment: Agonist activity at S1PR2 (unknown origin)
Sphingosine 1-phosphate receptor 2, sequence (O95136 whole entry): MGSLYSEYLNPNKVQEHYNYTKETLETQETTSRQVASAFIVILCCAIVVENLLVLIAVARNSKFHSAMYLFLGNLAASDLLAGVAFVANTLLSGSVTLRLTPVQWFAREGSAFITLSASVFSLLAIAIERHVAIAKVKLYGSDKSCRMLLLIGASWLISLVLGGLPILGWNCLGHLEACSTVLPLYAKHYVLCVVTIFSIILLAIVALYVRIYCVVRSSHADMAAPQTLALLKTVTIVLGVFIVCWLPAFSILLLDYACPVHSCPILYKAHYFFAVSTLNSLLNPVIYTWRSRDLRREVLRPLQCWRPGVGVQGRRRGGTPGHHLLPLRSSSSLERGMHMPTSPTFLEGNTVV

[9] = biological target: Sphingosine 1-phosphate receptor 3 (Homo sapiens, UniProt Q99500); experiment: Agonist activity at human recombinant S1PR3 expressed in CHO cell membranes assessed as [35S]GTPgammaS binding preincubated for 30 mins followed by [35S]GTPgammaS addition measured after 1 hr by topcount analysis; type: functional
Sphingosine 1-phosphate receptor 3, sequence (Q99500 whole entry): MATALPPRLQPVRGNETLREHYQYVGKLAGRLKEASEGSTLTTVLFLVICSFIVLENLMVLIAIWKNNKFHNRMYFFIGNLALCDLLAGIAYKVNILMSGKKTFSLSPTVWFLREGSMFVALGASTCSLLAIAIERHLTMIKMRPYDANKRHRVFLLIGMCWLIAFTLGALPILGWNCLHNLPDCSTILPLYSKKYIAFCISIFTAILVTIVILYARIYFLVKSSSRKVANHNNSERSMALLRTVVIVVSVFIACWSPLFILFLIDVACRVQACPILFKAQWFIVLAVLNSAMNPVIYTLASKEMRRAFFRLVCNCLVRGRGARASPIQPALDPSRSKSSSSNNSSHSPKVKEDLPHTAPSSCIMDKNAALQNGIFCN
Summary of the method: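 Membranes from CHO cells expressing recombinant human S1P1 or S1P3 were used. Buffer was 20 mM Hepes pH 7.4, 100 mM NaCl, 5 mM MgCl2, 0.1% fatty-acid-free BSA, 2.5% DMSO and 50 pM 35S-GTPgammaS. GDP was […] for S1P3. Compound was preincubated 30 min at rt, then incubated 1 h at rt with 35S-GTPgammaS. Bound label was collected by filtration and counted. Specific binding was taken against 10 uM S1P. EC50 was the 50%-of-specific-binding concentration, reported as the geometric mean of at least three independent duplicate runs.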

[10] = test system: Rattus norvegicus; experiment: Change in circulating lymphocyte count in Wistar rat at 3 mg/kg administered as single dose through oral gavage after 3 hrs relative to control; type: functional; summary of the method: as §1
[11] = Total brain concentration in Wistar rat at 10 mg/kg administered as single dose through oral gavage after 6 hrs by LC-MS/MS analysis; type: ADME, organism-based; conditions: read-out: Drug uptake; summary of the method: as §3
[12] = Plasma concentration in Wistar rat at 10 mg/kg administered as single dose through oral gavage after 96 hrs by LC-MS/MS analysis; type: ADME, organism-based; summary of the method: as §2
[13] = Total brain concentration in Wistar rat at 10 mg/kg administered as single dose through oral gavage after 2 hrs by LC-MS/MS analysis; type: ADME, organism-based; conditions: read-out: Drug uptake; summary of the method: as §3
[14] = test system: Plasma; experiment: Plasma concentration in Wistar rat at 1 mg/kg administered as single dose through oral gavage after 72 hrs by LC-MS/MS analysis; type: ADME, organism-based; conditions: in vivo, BLD = below limit of detection; summary of the method: as §2
[15] = test system: Rattus norvegicus; experiment: Change in circulating lymphocyte count in Wistar rat at 10 mg/kg administered as single dose through oral gavage after 96 hrs relative to control; type: functional; summary of the method: as §1
[16] = Plasma concentration in Wistar rat at 3 mg/kg administered as single dose through oral gavage after 6 hrs by LC-MS/MS analysis; type: ADME, organism-based; summary of the method: as §2
[17] = Ratio of total drug level in brain to plasma in Wistar rat at 10 mg/kg administered as single dose through oral gavage after 24 hrs; type: ADME, organism-based; conditions: read-out: BPR; summary of the method: as §3
[18] = test system: Rattus norvegicus; experiment: Change in circulating lymphocyte count in Wistar rat at 10 mg/kg administered as single dose through oral gavage after 3 hrs relative to control; type: functional; summary of the method: as §1
[19] = Distribution coefficient, log D between 1-octonol and phosphate buffer at pH 7; type: physicochemical; conditions: 1-octanol/phosphate buffer
Summary of the method: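 Partition was between 1-octanol and phosphate buffer at pH 7.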

[20] = test system: Liver microsome; experiment: Unbound fraction corrected apparent intrinsic clearance in Wistar rat liver microsomes at 1 uM after 2.5 to 15 mins by LC-MS/MS analysis in presence of NADPH; type: ADME
Summary of the method: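 Apparent CLint was measured by microsomal substrate depletion: 1 uM start, 0.5 mg/mL rat liver microsomes, pH 7.4, 37 °C, NADPH-regenerating system, sampling 0–15 min, LC-MS/MS. It was then divided by the unbound microsomal fraction, which was determined by rapid equilibrium dialysis of 1 mg/mL microsomes for 6 h at 37 °C.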

[21] = test system: Rattus norvegicus; experiment: Change in circulating lymphocyte count in Wistar rat at 3 mg/kg administered as single dose through oral gavage after 6 hrs relative to control; type: functional; summary of the method: as §1
[22] = Ratio of total drug level in brain to plasma in Wistar rat at 10 mg/kg administered as single dose through oral gavage after 6 hrs; type: ADME, organism-based; conditions: read-out: BPR; summary of the method: as §3
[23] = Plasma concentration in Wistar rat at 3 mg/kg administered as single dose through oral gavage after 3 hrs by LC-MS/MS analysis; type: ADME, organism-based; summary of the method: as §2
[24] = Plasma concentration in Wistar rat at 1 mg/kg administered as single dose through oral gavage after 6 hrs by LC-MS/MS analysis; type: ADME, organism-based; summary of the method: as §2

## CCc1cc(-c2noc(-c3cc(C)c(CN(C)CC(C)C)s3)n2)cc(C)c1OC[C@@H](O)CNC(=O)CO
[1]
  Ratio EC50: 290
[2]
  Activity: -25%
[3]
  Activity: 4%
[4]
  Activity: Dose-dependent effect
[5]
  concentration at 3 h: 0.722 µg/mL
[6]
  EC50: > 1 µM
[7]
  Kp at 2 h: 0.64
[8]
  EC50: > 1 µM
[9]
  EC50: 0.145 µM
[10]
  Activity: -59%
[11]
  concentration at 6 h: 1030 ng/g
[12]
  concentration at 96 h: 0.0005 µg/mL
[13]
  concentration at 2 h: 522 ng/g
[14]
  Cp: BLD
[15]
  Activity: 4%
[16]
  concentration at 6 h: 0.17 µg/mL
[17]
  Kp at 24 h: 11.5
[18]
  Activity: -69%
[19]
  logD: > 4.1
[20]
  CL free: 14000 µL/min/mg
[21]
  Activity: -70%
[22]
  Kp at 6 h: 1.69
[23]
  concentration at 3 h: 0.21 µg/mL
[24]
  concentration at 6 h: 0.049 µg/mL
